Assay results as given in ChEMBL document CHEMBL3227923, “Conformational analysis of podophyllotoxin and its congeners. Structure--activity relationship in microtubule assembly” (J Med Chem, 1979).

Species on record: Gallus gallus
Test: Inhibition of chicken brain microtubule polymerization after 30 mins
Outline: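 Chicken brain microtubule assembly in vitro at 37 °C and neutral pH over a 30-min incubation. ID50 is the drug concentration giving 50% inhibition of assembly, averaged from triplicate experiments (standard deviation <15%).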

COc1cc([C@@H]2c3cc4c(cc3C[C@H]3CCC[C@@H]32)OCO4)cc(OC)c1OC gave an ID50 of 5 µM.

With COc1cc([C@@H]2c3cc4c(cc3[C@@H](O)[C@H]3COC(=O)[C@H]23)OCO4)cc(OC)c1OC the ID50 was 5 µM.

Compound COc1cc([C@@H]2c3cc4c(cc3C[C@H]3CSC[C@@H]32)OCO4)cc(OC)c1OC has an ID50 of 10 µM.

COc1cc([C@@H]2c3cc4c(cc3C[C@H]3COC[C@@H]32)OCO4)cc(OC)c1OC showed an ID50 of 0.8 µM.

In the case of COc1cc([C@@H]2c3cc4c(cc3[C@H](O)[C@H]3CS(=O)(=O)C[C@H]23)OCO4)cc(OC)c1OC, the ID50 is reported as over 100 µM.

Compound COc1cc([C@@H]2c3cc4c(cc3C[C@H]3COC(=O)[C@@H]32)OCO4)cc(OC)c1OC has an ID50 of 0.5 µM.

Work on COc1cc([C@@H]2c3cc4c(cc3[C@H](O)[C@H]3COC(=O)[C@H]23)OCO4)cc(OC)c1OC yielded an ID50 of 0.6 µM.

With COc1cc([C@@H]2c3cc4c(cc3[C@H](O)[C@H]3CSC[C@H]23)OCO4)cc(OC)c1OC the ID50 was 10 µM.

With COc1cc([C@@H]2c3cc4c(cc3[C@H](O)[C@H]3COC(=O)[C@@H]23)OCO4)cc(OC)c1OC the ID50 was 30 µM.

For COc1cc([C@@H]2c3cc4c(cc3C[C@H]3CS(=O)(=O)C[C@@H]32)OCO4)cc(OC)c1OC, the ID50 was over 100 µM.

Work on COc1cc([C@@H]2c3cc4c(cc3[C@H](O)[C@H]3COC[C@H]23)OCO4)cc(OC)c1OC yielded an ID50 of 1 µM.
